Experimental findings from ChEMBL document CHEMBL1144905, “More lipophilic dialkyldiamine-based diazeniumdiolates: synthesis, characterization, and application in preparing thromboresistant nitric oxide release polymeric coatings” (J Med Chem, 2003) are described below.

Series [1] is described as follows: Partition coefficient (logP). The note with it: octanol/water. The format is physicochemical. Put shortly: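 Octanol/water partition coefficient calculated with ChemDraw, not measured.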
Series [2] in a line: Apparent half life period in PBS buffer. Type of series: ADME. Summed up:
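Half-life by chemiluminescence at 37 °C. Diazeniumdiolate in 10 mM NaOH (or, if water-insoluble, in THF or NaOH/MeOH), 25–100 µL, injected into 3 mL deoxygenated 100 mM phosphate buffer pH 7.4 with 137 mM NaCl and 2.7 mM KCl. NO released, removed by nitrogen purge, read every 0.25 s to baseline. Half-life = time to release half of total possible NO.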

In general, logP refers to a log measure of how a compound divides between an organic and an aqueous phase. The molecule `CCCCCCNCCCCCCN(CCCCCC)/[N+]([O-])=N/O` registered a lipophilicity (logP) in series [1] of 6.26.

What is called half-life is the time needed for the level to fall by half in the phase considered. With `CCCCCNCCCCCCN(CCCCC)/[N+]([O-])=N/O`, the half-life in series [2] is 4.65 min. In series [1], this molecule had a lipophilicity (logP) of 5.21.

As to `CNCCCCCCN(C)/[N+]([O-])=N/O`, in series [2], the half-life was 1.12 min. Moreover, the logP in series [1] is 0.97.

For the molecule `CCNCCCCCCN(CC)/[N+]([O-])=N/O`, the half-life in series [2] was 5.78 min. Further, the lipophilicity (logP) in series [1] stood at 2.03.

For `CCCCNCCCCCCN(CCCC)/[N+]([O-])=N/O`, in series [2], the half-life was 4.95 min. Moreover, in series [1], the logP was 4.15.

Take `CCCNCCCCCCN(CCC)/[N+]([O-])=N/O`: in series [2], the half-life was 5.32 min. The logP in series [1] worked out at 3.09.
